High-throughput results from PubChem BioAssay.
This is a sample that favours compounds with a hit; in the whole collection about 1.7% have one here.
STEP block – STEP (human) phosphatase inhibition; 0.25% of 360,000 active; inhibition, % at 20 µM; recombinant STEP, OMFP fluorogenic substrate, fluorescence; P54829;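 active = inhibition at 20 µM, scaled per plate between control wells, above about 37%, limit read from the data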;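 also: 0% = DMSO with enzyme and substrate and 100% = substrate only without enzyme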
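material = STEP tyrosine phosphatase | reagent = fluorogenic phosphatase substrate OMFP at 25 µM final | doses = single compound dose of 20 µM, 1% DMSO final | schedule = 20 min reaction, room temperature, in the dark | measured by = fluorescence, 480/540 nm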
LMPTP block – LMPTP (human) inhibition | recombinant LMPTP-A, OMFP fluorogenic substrate, fluorescence intensity | AID 651560 | P24666 | 0.22% of 360,000 active | inhibition, % at 20 µM;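 active = compounds that cut the enzyme signal by at least half of the control window in the single-dose screen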;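 also: plate controls were DMSO wells with enzyme plus substrate for no effect and substrate without enzyme for full effect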
Target sequence (P24666 whole entry, looked up): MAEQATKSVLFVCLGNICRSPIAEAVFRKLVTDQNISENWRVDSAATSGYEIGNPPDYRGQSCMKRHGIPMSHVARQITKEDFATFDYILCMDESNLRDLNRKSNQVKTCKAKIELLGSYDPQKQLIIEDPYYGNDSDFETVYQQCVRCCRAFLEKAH
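Test system: LMPTP-A phosphatase enzyme. Amount: LMPTP-A at 0.625 nM final in the reaction. Reagent: OMFP substrate, 400 µM final. Times: 50 min at room temperature. Signal: endpoint fluorescence intensity from OMFP dephosphorylation. Read-out basis: % inhibition. Benchmarks: no-enzyme and uninhibited controls.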
Scp1 inh – blocks human Scp-1 phosphatase activity. Recombinant Scp1, phosphopeptide, malachite green phosphate absorbance. inhibition, % at 20 µM. Q9GZU7. 0.88% of 340,000 active;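 active = inhibition above about 50% at 20 µM, limit read from the data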;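 also: plate controls were DMSO wells with enzyme for no effect and wells lacking enzyme for full effect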
Target sequence (Q9GZU7 76-261 limits assumed): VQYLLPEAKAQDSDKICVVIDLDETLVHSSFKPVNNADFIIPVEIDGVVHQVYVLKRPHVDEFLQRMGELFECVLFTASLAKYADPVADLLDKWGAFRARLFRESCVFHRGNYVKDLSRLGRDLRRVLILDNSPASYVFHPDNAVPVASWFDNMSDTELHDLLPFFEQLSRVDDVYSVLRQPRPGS
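Material: truncated SCP-1 phosphatase (76-261aa) / Buffer or medium: 50 mM Tris acetate pH 5.5, 0.005% Tween-20, 10 mM MgCl2 / Compound dosing: one concentration, 20 µM, with 1.0% DMSO / Incubation: 45 min room-temperature reaction, 5 min colour, 30 min stabiliser / Detection: colorimetric free-phosphate detection, absorbance 630 nm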
SUMO1-SIM PPI – modulators of human SUMO1-mediated protein-protein interactions. P63165. SUMO1 binding to a labelled peptide, TR-FRET, 1 h. inhibition, % at 20 µM. 0.33% of 360,000 active. AID 602429; in the data active = inhibition above about 37%
Target sequence (P63165 whole entry, looked up): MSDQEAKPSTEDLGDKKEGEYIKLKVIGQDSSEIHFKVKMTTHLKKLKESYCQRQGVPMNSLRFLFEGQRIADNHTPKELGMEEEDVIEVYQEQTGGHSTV
DNMT1 block – blocks human DNA methyltransferase DNMT1 | DNMT1 molecular beacon, Hinp1I cleavage, fluorescence | inhibition (reported as % activation of signal), % at 10 µM | 0.83% of 360,000 active; in the data active = inhibition above about 50%
Beacon interf DR – shows spectral interference in the DNMT1 beacon assay | shares compounds with DNMT1 block | molecular beacon fluorescence, spectral interference counter-screen | IC50, µM | 200 tested, under 10 active | AID 602382; call rule not given here
DNMT1 inh conf – DNMT1 inhibition confirmation, single concentration; shares compounds with DNMT1 block; DNMT1 molecular beacon HinP1I cleavage, fluorescence; inhibition, % at 10 µM; 8% of 2,300 active; AID 602385;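 active = average inhibition of at least 30% in the single-concentration confirmation test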
DNMT1 interf – counter-screen for DNMT1 inhibitors: spectral interference; shares compounds with DNMT1 block; DNMT1 molecular beacon spectral interference counterscreen, fluorescence 485/520; activation (fluorescence interference), % at 10 µM; 1% of 2,300 active;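 active = activation of at least 30% at 10 µM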;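 also: DNMT1 catalytic domain with a HinP1I cleavage step and a FAM/dabcyl DNA beacon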
Active calls of the source: *; / = not tested or not shown.

SMILES	STEP block	LMPTP block	Scp1 inh	SUMO1-SIM PPI	DNMT1 block	DNMT1 inh conf	DNMT1 interf	others
O=C(NCc1ccc2c(c1)OCO2)c1cc2ncc(Br)cn2n1	-0.4	51.9*	72.3*	1.6	70.8*	4.0	0.4
CCCN1CC(O)=C(C#N)C1=O	-0.3	-3.2	-2.9	9.2	-1.1	/	/
COc1ccc(C2=Nc3ccccc3NC(=O)C2N(C(=O)c2ccnc3ccccc23)c2ccccc2)cc1 (stereo unspecified)	-0.6	0.9	/	-3.4	-16.7	/	/
O=C(CC1C[C@H](C(=O)N2CCCCC2)[C@@]2(CCc3ccccc3)c3[nH]c4ccccc4c3CCN2C1=O)NCCC1=CCCCC1 (stereo partly specified)	10.9	2.3	4.1	1.8	59.8*	4.2	7.2
CN(C)S(=O)(=O)n1cc(/C=C(\NC(=O)c2ccccc2F)C(=O)N2CCCC2)c2ccccc21	-0.7	-0.6	-8.0	-1.4	-4.0	/	/
C(=Nc1cccc2c(N=Cc3ccco3)cccc12)c1ccco1	2.0	2.5	-8.3	1.2	-17.0	/	/
O=C(c1ccc2c(=O)n3c(nc2c1)CCC3)N1CCN(S(=O)(=O)c2cccc(F)c2)CC1	-0.3	-0.8	-4.9	4.0	79.3*	-9.6	2.7
CCCCCn1c(N)c(-c2nc3ccccc3o2)c2c([N+](=O)[O-])nn(CC)c(=O)c21	37.5	55.9*	102.0*	11.1	95.2*	2.3	0.9
O=C(NCC1CCCO1)C(=O)N/N=C/c1ccc(OCc2ccccc2Cl)cc1 (stereo unspecified)	4.2	-0.1	-11.2	-4.5	31.4	/	/
CC(C(=O)NC1CCCCC1)N(Cc1ccccc1)C(=O)c1snc(C(N)=O)c1N (stereo unspecified)	3.4	-0.9	2.6	-7.0	0.3	/	/
COc1ccc(S(=O)(=O)N2CCOCC2)cc1NC(=O)COC(=O)CC1CC2CCC1C2 (stereo unspecified)	1.4	1.4	-2.2	1.7	-8.1	/	/
COc1ccc(NC(=O)/C=C/c2ccc(Br)o2)cn1	1.0	13.6	11.2	-6.8	50.5*	-1.4	0.5
C/C(=N\N=C(N)N)c1ccc(C)c(C)c1	5.9	-0.1	-2.0	2.3	-0.6	/	/
CSc1nc(SCC(=O)NC(c2ccccc2)c2ccccc2)c2c3c(sc2n1)CN(C)CC3	9.7	4.2	-0.1	-12.4	62.8*	2.1	-4.0
CCN(C[C@H]1N[C@@](C)(C(=O)OC)[C@H]2C(=O)N(C)C(=O)[C@@H]12)C(=O)Nc1ccccc1	-3.0	-2.5	-13.8	3.4	1.9	/	/
C=CCn1c(SCC(=O)Nc2ccc(-c3nc4ccc(C)cc4s3)cc2)nnc1-c1ccccc1	9.7	7.4	61.5*	7.0	73.8*	5.1	-2.6
Cc1ccc(OCc2ccoc2C(=O)O)cc1C	4.4	-0.3	49.8	3.7	54.1*	4.2	-1.2
Cc1cccc(CCNC(=O)Cc2ccc(NC3=NC4CS(=O)(=O)CC4S3)cc2)c1 (stereo unspecified)	-1.3	-1.7	-9.2	0.5	1.0	/	/
Cc1cn([C@H]2C[C@H](O)[C@@H](CCC(=O)NCCN3CCCCC3)O2)c(=O)[nH]c1=O	-0.2	-5.5	3.9	-1.1	0.3	/	/
O=C(NCSc1ccnc(SCNC(=O)c2ccc(F)cc2)n1)c1ccc(F)cc1	6.5	0.0	38.0	2.0	51.8*	2.7	-5.6
CCCCn1c(N)c(-c2nc3ccccc3s2)c2c([N+](=O)[O-])nn(C)c(=O)c21	3.1	0.7	3.1	-4.2	-13.6	/	/
O=C(CCN1CCN(c2ccccc2)CC1)NNC(=O)Cc1ccc(Br)cc1	1.9	-0.3	-2.8	-0.9	-0.3	/	/
Cc1ccc(/C=N/Nc2ccnc3cc(Cl)ccc23)c(C)c1	15.2	3.3	3.8	3.5	61.8*	5.6	-1.0
COc1ccc(NC(=O)c2ccccc2NC(=O)COc2ccccc2)cc1	-0.4	0.1	-2.3	3.1	54.6*	1.8	-4.4
O=[N+]([O-])c1ccc(-c2nn(-c3ccccc3)cc2/C=N/n2c(-c3ccncc3)n[nH]c2=S)cc1	7.5	1.5	4.5	23.1	56.8*	1.6	0.7
COc1ccc(NC(=O)CN2C(=O)S/C(=C/c3cccn3-c3ccc(C(=O)O)cc3)C2=O)cc1	86.1*	77.3*	/	13.7	77.8*	12.3	-1.5
